Source: ChEMBL document CHEMBL1122168, “Species- or isozyme-specific enzyme inhibitors. 6. Synthesis and evaluation of two-substrate condensation products as inhibitors of hexokinases and thymidine kinases” (J Med Chem, 1982)

Columns and labels:
[1] = biological target: T1, Hexokinase-3 (Rattus norvegicus) (UniProt P27926); experiment: Evaluated for the inhibition of Hexokinase type III catalyzed reactions at 0.3 mM concentration
T1 sequence (whole entry): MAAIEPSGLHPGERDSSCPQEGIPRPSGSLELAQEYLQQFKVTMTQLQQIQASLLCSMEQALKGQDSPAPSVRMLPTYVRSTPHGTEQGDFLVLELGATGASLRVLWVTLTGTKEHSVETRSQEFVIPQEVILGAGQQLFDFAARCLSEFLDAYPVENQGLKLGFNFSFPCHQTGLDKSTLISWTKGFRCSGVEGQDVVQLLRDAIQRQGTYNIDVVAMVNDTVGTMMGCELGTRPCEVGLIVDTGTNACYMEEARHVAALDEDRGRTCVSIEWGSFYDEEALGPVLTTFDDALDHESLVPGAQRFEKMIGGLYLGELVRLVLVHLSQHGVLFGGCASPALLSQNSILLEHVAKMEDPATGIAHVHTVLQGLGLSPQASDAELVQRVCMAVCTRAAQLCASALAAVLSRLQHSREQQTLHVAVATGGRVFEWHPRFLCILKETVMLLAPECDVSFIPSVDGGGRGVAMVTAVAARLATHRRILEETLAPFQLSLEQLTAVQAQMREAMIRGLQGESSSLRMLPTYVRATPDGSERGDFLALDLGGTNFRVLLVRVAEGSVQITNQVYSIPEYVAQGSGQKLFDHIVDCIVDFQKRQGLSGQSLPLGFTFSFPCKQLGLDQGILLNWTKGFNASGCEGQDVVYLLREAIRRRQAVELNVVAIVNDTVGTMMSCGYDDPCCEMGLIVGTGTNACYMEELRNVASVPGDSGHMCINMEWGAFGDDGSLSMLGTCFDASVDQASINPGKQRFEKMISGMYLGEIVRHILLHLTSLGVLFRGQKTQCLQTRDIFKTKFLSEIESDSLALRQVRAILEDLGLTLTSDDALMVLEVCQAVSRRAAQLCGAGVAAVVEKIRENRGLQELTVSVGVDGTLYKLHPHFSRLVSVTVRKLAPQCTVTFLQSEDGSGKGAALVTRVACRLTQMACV
Procedure, shortened: (§1)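 Rat HK I, II or III from isoelectric focusing, dialysed with 0.5 mM DTT. PK/LDH-coupled assay in 0.05 M Tris-HCl pH 7.6 with 6.6 mM MgCl2, 10 mM α-D-glucose, 0.45 mM NADH, 0.55 mM PEP and 20 mM KCl. Reactions started with enzyme; rates read from 340 nm absorbance change at 22 °C.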

[2] = biological target: T1, Hexokinase-3 (Rattus norvegicus); experiment: Evaluated for the inhibition of Hexokinase type III catalyzed reactions at 0.6 mM concentration
Procedure, shortened: as §1

[3] = biological target: T2, Hexokinase-1 (Rattus norvegicus) (UniProt P05708); experiment: Evaluated for the inhibition of Hexokinase, type I -catalyzed reactions at 0.3 mM concentration
T2 sequence (whole entry): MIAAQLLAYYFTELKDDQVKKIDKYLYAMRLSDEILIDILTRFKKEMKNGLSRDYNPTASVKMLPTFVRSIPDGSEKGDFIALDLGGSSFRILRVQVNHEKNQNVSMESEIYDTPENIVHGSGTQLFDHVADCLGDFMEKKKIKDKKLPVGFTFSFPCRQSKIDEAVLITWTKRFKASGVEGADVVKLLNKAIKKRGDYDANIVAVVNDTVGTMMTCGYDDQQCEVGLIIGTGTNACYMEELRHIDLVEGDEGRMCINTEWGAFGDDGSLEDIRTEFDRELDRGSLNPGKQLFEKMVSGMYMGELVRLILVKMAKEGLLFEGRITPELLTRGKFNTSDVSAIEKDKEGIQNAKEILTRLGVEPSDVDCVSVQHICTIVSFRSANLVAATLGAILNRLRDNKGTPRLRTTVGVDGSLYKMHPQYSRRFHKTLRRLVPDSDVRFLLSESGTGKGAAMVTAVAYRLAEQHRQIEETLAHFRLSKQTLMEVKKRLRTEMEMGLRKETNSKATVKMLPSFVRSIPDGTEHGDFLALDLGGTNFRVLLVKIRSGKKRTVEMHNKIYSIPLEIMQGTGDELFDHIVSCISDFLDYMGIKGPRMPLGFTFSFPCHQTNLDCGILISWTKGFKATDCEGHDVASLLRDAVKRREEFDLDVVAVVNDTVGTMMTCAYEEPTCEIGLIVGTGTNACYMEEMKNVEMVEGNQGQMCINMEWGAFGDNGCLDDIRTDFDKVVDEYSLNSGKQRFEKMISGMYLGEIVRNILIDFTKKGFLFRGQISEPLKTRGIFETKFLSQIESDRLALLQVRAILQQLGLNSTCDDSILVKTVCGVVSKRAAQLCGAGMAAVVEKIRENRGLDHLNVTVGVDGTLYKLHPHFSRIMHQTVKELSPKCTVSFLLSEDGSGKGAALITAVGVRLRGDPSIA
Procedure, shortened: as §1

[4] = Evaluated for the inhibition constant Ki against hexokinase in yeast; design: species or system Saccharomyces cerevisiae
Procedure, shortened: (§2)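 Yeast HK or rat HK II (isoelectric focusing, dialysed with 0.5 mM DTT). PK/LDH-coupled assay in 0.05 M Tris-HCl pH 7.6 with 6.6 mM MgCl2, 10 mM glucose, 0.45 mM NADH, 0.55 mM PEP, 20 mM KCl. NADH loss followed at 340 nm, 22 °C. Variable MgATP at 0.6–4.0 × KM. Inhibitors given as equimolar Mg complexes.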

Hexokinase-2 = biological target: T3, Hexokinase-2 (Rattus norvegicus, UniProt P27881); experiment: Evaluated for the inhibition constant Ki against Hexokinase, type II
T3 sequence (P27881 whole entry): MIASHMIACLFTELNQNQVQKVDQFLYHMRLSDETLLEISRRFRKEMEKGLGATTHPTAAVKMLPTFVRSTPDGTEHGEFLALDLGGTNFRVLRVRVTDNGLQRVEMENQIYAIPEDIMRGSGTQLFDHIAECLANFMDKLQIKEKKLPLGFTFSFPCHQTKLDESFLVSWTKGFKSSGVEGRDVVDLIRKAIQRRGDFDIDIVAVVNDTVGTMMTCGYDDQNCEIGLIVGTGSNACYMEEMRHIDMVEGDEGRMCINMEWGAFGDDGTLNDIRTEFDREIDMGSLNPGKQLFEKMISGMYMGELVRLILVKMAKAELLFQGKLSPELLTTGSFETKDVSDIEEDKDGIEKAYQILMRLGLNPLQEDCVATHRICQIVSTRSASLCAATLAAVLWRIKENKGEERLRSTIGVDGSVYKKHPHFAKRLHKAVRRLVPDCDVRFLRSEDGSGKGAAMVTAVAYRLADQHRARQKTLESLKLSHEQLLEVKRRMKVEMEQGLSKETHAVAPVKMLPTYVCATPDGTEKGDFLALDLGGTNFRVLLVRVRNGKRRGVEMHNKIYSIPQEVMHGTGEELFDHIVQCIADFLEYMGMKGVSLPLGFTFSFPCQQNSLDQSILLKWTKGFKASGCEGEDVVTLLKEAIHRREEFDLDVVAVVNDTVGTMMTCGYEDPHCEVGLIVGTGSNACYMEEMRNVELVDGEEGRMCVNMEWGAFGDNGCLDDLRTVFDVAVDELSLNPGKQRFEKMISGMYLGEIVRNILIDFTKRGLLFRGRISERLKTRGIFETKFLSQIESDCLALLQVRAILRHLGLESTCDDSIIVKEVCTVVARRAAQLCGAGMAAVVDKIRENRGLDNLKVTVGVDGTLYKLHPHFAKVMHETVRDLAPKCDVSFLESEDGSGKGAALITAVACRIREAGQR
Procedure, shortened: as §2

[5] = biological target: T2, Hexokinase-1 (Rattus norvegicus); experiment: Evaluated for the inhibition of Hexokinase, type I -catalyzed reactionsI at 0.6 mM concentration
Procedure, shortened: as §1

[6] = biological target: T4, Hexokinase-2 (Rattus norvegicus) (UniProt P27881); experiment: Evaluated for the inhibition of Hexokinase, type II catalyzed reactionsI at 0.3 mM concentration
T4 sequence (whole entry): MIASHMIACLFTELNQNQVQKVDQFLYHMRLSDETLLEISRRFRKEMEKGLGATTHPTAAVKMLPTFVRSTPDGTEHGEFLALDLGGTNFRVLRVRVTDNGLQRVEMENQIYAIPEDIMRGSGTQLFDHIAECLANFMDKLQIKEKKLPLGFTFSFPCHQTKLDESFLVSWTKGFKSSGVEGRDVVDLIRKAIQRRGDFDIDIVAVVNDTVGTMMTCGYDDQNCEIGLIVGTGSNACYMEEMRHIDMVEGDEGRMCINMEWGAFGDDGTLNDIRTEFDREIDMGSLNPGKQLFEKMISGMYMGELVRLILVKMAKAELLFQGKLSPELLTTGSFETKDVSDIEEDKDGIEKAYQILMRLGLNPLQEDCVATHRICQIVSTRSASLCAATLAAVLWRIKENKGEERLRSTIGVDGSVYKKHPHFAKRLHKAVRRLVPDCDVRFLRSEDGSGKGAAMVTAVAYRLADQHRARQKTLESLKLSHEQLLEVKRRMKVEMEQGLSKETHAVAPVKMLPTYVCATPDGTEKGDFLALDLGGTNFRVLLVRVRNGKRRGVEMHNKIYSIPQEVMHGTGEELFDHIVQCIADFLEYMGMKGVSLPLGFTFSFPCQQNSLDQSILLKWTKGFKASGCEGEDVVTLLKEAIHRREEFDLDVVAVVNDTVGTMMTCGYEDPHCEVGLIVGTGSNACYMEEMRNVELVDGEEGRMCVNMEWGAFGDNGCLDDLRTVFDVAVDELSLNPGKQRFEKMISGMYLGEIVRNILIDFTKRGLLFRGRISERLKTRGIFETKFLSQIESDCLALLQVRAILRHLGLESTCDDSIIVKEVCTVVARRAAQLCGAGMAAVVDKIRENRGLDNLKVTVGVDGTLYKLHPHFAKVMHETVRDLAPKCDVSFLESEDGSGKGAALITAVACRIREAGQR
Procedure, shortened: as §1

[7] = biological target: T4, Hexokinase-2 (Rattus norvegicus); experiment: Evaluated for the inhibition of Hexokinase, type II catalyzed reactions at 0.6 mM concentration
Procedure, shortened: as §1

[8] = biological target: T2, Hexokinase-1 (Rattus norvegicus); experiment: Evaluated for the inhibition of Hexokinase, type I -catalyzed reactions at 0.6 mM concentration
Procedure, shortened: as §1

[9] = biological target: T4, Hexokinase-2 (Rattus norvegicus); experiment: Evaluated for the inhibition of Hexokinase, type II catalyzed reactions at 0.3 mM concentration
Procedure, shortened: as §1

[10] = substrate: Nc1ncnc2c1ncn2[C@@H]1O[C@H](COP(=O)(O)OP(=O)(O)OP(=O)(O)O)[C@@H](O)[C@H]1O
[11] = substrate: Nc1ncnc2c1ncn2[C@@H]1O[C@H](COP(=O)(O)OP(=O)(O)OP(=O)(O)O)[C@@H](O)[C@H]1O; remark: listed apart in the source
[12] = substrate: Cc1cn([C@H]2C[C@H](O)[C@@H](CO)O2)c(=O)[nH]c1=O
[13] = substrate: Nc1ncnc2c1ncn2[C@@H]1O[C@H](COP(=O)(O)OP(=O)(O)OP(=O)(O)O)[C@@H](O)[C@H]1O; remark: listed apart in the source
[14] = substrate: Cc1cn([C@H]2C[C@H](O)[C@@H](CO)O2)c(=O)[nH]c1=O; remark: listed apart in the source

Nc1ncnc2c1ncn2[C@@H]1O[C@H](COP(=O)(O)OP(=O)(O)OP(=O)(O)O)[C@@H](O)[C@H]1O
Km (Saccharomyces cerevisiae): 210 µM

Nc1ncnc2c1ncn2C1O[C@H](COP(=O)(O)OP(=O)(O)OP(=O)(O)OC[C@@H]2O[C@@H](O)[C@@H](O)[C@H](O)[C@H]2O)[C@@H](O)[C@H]1O (stereo partly specified)
inhibition [1]: 3.1%
inhibition [2]: 6.2%
inhibition [3]: 9.3%
Ki [4]: 1.4 mM
Ki (Hexokinase-2): 2.2 mM
inhibition [5]: 5.6%
inhibition [6]: 4.4%
inhibition [7]: 10.1%

Nc1ncnc2c1ncn2C1O[C@H](COP(=O)(O)OP(=O)(O)OP(=O)(O)OP(=O)(O)OC[C@@H]2O[C@@H](O)[C@@H](O)[C@H](O)[C@H]2O)[C@@H](O)[C@H]1O (stereo partly specified)
inhibition [1]: 6.5%
inhibition [2]: 8.7%
inhibition [8]: 8%
inhibition [9]: 28%
inhibition [3]: 4.7%
Ki [4]: 3.5 mM
inhibition [7]: 30%

B1: Hexokinase-2 (Rattus norvegicus), P27881 (protein)
chain: MIASHMIACLFTELNQNQVQKVDQFLYHMRLSDETLLEISRRFRKEMEKGLGATTHPTAAVKMLPTFVRSTPDGTEHGEFLALDLGGTNFRVLRVRVTDNGLQRVEMENQIYAIPEDIMRGSGTQLFDHIAECLANFMDKLQIKEKKLPLGFTFSFPCHQTKLDESFLVSWTKGFKSSGVEGRDVVDLIRKAIQRRGDFDIDIVAVVNDTVGTMMTCGYDDQNCEIGLIVGTGSNACYMEEMRHIDMVEGDEGRMCINMEWGAFGDDGTLNDIRTEFDREIDMGSLNPGKQLFEKMISGMYMGELVRLILVKMAKAELLFQGKLSPELLTTGSFETKDVSDIEEDKDGIEKAYQILMRLGLNPLQEDCVATHRICQIVSTRSASLCAATLAAVLWRIKENKGEERLRSTIGVDGSVYKKHPHFAKRLHKAVRRLVPDCDVRFLRSEDGSGKGAAMVTAVAYRLADQHRARQKTLESLKLSHEQLLEVKRRMKVEMEQGLSKETHAVAPVKMLPTYVCATPDGTEKGDFLALDLGGTNFRVLLVRVRNGKRRGVEMHNKIYSIPQEVMHGTGEELFDHIVQCIADFLEYMGMKGVSLPLGFTFSFPCQQNSLDQSILLKWTKGFKASGCEGEDVVTLLKEAIHRREEFDLDVVAVVNDTVGTMMTCGYEDPHCEVGLIVGTGSNACYMEEMRNVELVDGEEGRMCVNMEWGAFGDNGCLDDLRTVFDVAVDELSLNPGKQRFEKMISGMYLGEIVRNILIDFTKRGLLFRGRISERLKTRGIFETKFLSQIESDCLALLQVRAILRHLGLESTCDDSIIVKEVCTVVARRAAQLCGAGMAAVVDKIRENRGLDNLKVTVGVDGTLYKLHPHFAKVMHETVRDLAPKCDVSFLESEDGSGKGAALITAVACRIREAGQR
Km [10]: 710 µM

B2: Thymidine kinase, cytosolic (Rattus norvegicus), P27158 (protein)
chain: MSYINLPTVLPISPSKTRGQIQVILGPMFSGKSTELMRRVRRFQIAQYKCLVIKYAKDTRYSNSFSTHDRNTMDALPACMLKDVAQEALGVAVIGIDEGQFFPDIVDFCETMANTGKTVIV
Km [11]: 180 µM
Km [12]: 1.6 µM
Km [13]: 190 µM
Km [14]: 8 µM
